According to ChEMBL document CHEMBL1142961, “Novel selective inhibitors of the zinc plasmodial aminopeptidase PfA-M1 as potential antimalarial agents” (J Med Chem, 2007):

Key:
Aminopeptidase N [1] = biological target: T1, Aminopeptidase N (Plasmodium falciparum FcB1/Columbia, UniProt O96935); assay: Inhibition of Plasmodium falciparum FcB1 M1 aminopeptidase
T1 sequence (O96935 whole entry): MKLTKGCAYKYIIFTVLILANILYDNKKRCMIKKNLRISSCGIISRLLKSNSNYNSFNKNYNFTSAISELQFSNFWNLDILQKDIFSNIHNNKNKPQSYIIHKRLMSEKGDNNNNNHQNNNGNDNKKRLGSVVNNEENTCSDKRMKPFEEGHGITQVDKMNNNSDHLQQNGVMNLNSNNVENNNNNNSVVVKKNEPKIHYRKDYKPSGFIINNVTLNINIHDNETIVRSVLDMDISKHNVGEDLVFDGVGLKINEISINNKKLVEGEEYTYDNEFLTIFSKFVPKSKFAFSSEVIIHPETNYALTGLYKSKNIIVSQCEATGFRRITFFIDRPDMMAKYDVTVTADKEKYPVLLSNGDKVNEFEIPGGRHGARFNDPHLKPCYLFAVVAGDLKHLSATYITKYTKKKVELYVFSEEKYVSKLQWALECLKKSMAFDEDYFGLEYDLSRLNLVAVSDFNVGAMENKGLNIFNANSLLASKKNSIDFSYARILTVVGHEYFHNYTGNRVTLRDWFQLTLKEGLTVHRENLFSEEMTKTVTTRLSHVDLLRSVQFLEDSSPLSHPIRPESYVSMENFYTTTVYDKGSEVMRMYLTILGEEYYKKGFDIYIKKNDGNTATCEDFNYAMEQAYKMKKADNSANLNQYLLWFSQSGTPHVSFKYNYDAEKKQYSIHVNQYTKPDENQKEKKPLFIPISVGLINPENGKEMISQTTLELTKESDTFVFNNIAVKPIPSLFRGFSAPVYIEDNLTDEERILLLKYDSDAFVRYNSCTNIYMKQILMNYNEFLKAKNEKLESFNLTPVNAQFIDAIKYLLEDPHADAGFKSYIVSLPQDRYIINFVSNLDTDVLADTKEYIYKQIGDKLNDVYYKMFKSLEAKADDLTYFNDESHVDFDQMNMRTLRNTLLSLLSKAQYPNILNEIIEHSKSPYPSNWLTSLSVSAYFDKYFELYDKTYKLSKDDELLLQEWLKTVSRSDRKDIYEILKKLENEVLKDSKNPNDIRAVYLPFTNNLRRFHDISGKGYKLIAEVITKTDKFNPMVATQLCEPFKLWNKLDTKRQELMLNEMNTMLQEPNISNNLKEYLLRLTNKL
Summary of the method: (§1)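 Native enzyme purified from P. falciparum FcB1, diluted 10-fold in 25 mM Tris-HCl pH 7.4. Preincubated with inhibitor for 10 min at room temperature, then Leu-pNA substrate added (0.3 mM stock, Km 0.099 mM). Kinetics followed at 405 nm at room temperature. Initial velocities normalized to a no-inhibitor control. Single-point screen at 10 µM; IC50 from velocity versus inhibitor concentration curves. Bestatin used as reference.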

[2] = biological target: T2, Aminopeptidase N (Sus scrofa) (UniProt P15145); assay: Inhibition of pig kidney microsomal APN at 10 uM
T2 sequence (whole entry): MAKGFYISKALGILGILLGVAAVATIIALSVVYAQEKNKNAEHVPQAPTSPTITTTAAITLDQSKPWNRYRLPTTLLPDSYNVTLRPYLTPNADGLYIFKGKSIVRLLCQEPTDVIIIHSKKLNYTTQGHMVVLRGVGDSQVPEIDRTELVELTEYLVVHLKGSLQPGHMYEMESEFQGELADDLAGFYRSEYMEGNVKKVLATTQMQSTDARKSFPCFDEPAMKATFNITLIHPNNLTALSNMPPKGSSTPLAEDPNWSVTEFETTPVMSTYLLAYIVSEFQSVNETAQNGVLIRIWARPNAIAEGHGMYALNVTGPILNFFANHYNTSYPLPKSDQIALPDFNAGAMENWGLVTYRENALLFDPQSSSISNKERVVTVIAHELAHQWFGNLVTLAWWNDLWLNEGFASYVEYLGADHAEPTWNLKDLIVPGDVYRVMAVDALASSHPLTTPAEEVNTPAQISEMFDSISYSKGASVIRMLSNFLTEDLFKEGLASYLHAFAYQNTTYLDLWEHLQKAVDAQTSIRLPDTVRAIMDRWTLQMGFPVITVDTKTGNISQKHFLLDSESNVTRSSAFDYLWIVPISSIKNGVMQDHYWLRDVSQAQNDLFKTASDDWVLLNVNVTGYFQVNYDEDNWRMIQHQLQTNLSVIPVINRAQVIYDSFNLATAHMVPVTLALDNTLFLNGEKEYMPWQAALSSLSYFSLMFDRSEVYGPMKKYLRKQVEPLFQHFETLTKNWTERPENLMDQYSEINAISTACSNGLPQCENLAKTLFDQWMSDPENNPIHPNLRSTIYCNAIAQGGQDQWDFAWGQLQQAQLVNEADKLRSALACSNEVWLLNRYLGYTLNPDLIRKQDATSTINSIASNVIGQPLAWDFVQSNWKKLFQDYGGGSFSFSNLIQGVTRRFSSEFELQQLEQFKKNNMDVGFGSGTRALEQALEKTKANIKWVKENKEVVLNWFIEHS
Summary of the method: (§2)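 Porcine kidney microsomal APN (ammonium sulfate suspension) diluted 600-fold in 25 mM Tris-HCl pH 7.4. Preincubated with inhibitor for 10 min at room temperature, then Leu-pNA added (0.3 mM stock). Hydrolysis followed at 405 nm at room temperature. Rates normalized to a no-inhibitor control. Single point at 10 µM; IC50 from concentration-velocity curves. Bestatin used as reference.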

[3] = biological target: T3, Aminopeptidase N (Plasmodium falciparum FcB1/Columbia) (UniProt O96935); assay: Inhibition of Plasmodium falciparum FcB1 M1 aminopeptidase at 10 uM; summary of the method: as §1
T3 sequence (whole entry): T1 sequence (O96935 whole entry)

Aminopeptidase N [4] = biological target: T4, Aminopeptidase N (Sus scrofa, UniProt P15145); assay: Inhibition of pig kidney microsomal APN; summary of the method: as §2
T4 sequence (P15145 whole entry): T2 sequence (whole entry)

IC50 (Aminopeptidase N [1]) [µM]	inhibition [2] [%]	inhibition [3] [%]	IC50 (Aminopeptidase N [4]) [µM]	SMILES
1.01	70	82		O=C(NO)C(Cc1ccccc1)C(=O)NCCc1ccccc1 (stereo not drawn)
1.17	90	71		O=C(NO)C(Cc1ccccc1)C(=O)NCc1cccc(-c2ccccc2)c1 (stereo not drawn)
2.51	83	87		O=C(NO)C(Cc1ccccc1)C(=O)NCc1cccc(Oc2ccccc2)c1 (stereo not drawn)
0.253	50	84		O=C(NO)C(Cc1ccccc1)C(=O)N1CCc2ccccc2C1 (stereo not drawn)
1.76	21	75		O=C(NO)C(Cc1ccccc1)C(=O)N1CCN(Cc2ccccc2)CC1 (stereo not drawn)
0.045	96	88		CC(C)CC(C(=O)NO)C(=O)NCc1cccc(Oc2ccccc2)c1 (stereo not drawn)
1.15	92	87		CC(C)CC(C(=O)NO)C(=O)NCCCCc1ccccc1 (stereo not drawn)
> 10			> 10	O=C(NCCCCc1ccccc1)c1cc2ccccc2n(O)c1=O
0.091			8.58	CC(C)CC(C(=O)NO)C(=O)NCc1cccc2ccccc12 (stereo not drawn)
	76	59		O=C(NO)C(Cc1ccccc1)C(=O)NCCNc1cccc2ccccc12 (stereo not drawn)
	9	-4		NC(C(=O)NO)C(=O)N1CCC2(CCNc3ccccc3O2)CC1 (stereo not drawn)
	60	42		CC(C)CC(C(=O)NO)C(=O)N(CCCCc1ccccc1)CC(C)C (stereo not drawn)
	39	45		NC(C(=O)NO)C(=O)N1CCC(Cc2ccccc2)CC1 (stereo not drawn)
1.93	61	26		O=C(NO)C(Cc1ccccc1)C(=O)NC1Cc2ccccc2C1 (stereo not drawn)
	19	6		O=C(CC(=O)N1CCC(n2c(=O)[nH]c3ccccc32)CC1)NO
	11	-2		NC(C(=O)NO)C(=O)N1CCN(c2ccccc2)CC1 (stereo not drawn)
	34	4		NC(C(=O)NO)C(=O)N(CCc1ccccc1)Cc1ccccc1 (stereo not drawn)
0.13	76	96	2.53	O=C(NO)C(Cc1cccc(Oc2ccccc2)c1)C(=O)NCc1ccc(Cl)cc1 (stereo not drawn)
	12	-2		O=C(CC(=O)NC1Cc2ccccc2C1)NO
	93	61		CC(C)CC(C(=O)NO)C(=O)NC1Cc2ccccc2C1 (stereo not drawn)
	81	41		O=C(NO)C(Cc1cccc(Oc2ccccc2)c1)C(=O)NCc1cccc(-c2ccccc2)c1 (stereo not drawn)
	90	74		CC(C)CC(C(=O)NO)C(=O)N1CCc2ccccc2C1 (stereo not drawn)
	85	67		O=C(NO)C(Cc1cccc(Oc2ccccc2)c1)C(=O)NCCc1ccccn1 (stereo not drawn)
	85	99		O=C(NO)C(Cc1cccc(Oc2ccccc2)c1)C(=O)NCc1cccnc1 (stereo not drawn)
